Measurements published in ChEMBL document CHEMBL4715934, “Discovery of Imidazopyridines as Potent Inhibitors of Indoleamine 2,3-Dioxygenase 1 for Cancer Immunotherapy” (ACS Med Chem Lett, 2021).
Values belong to the molecule of their own block, whether it stands above or below them.

Columns and labels:
[1] = Metabolic stability in human liver microsomes assessed as parent compound remaining at 0.5 uM after 10 mins; format: ADME, Microsome; conditions: read-out: Stabilty
Method in brief: (§1)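 Parent compound at 0.5 μM incubated 10 min with 1 mg/mL human, mouse or rat liver microsomes; fraction of parent remaining reported; average of N = 2 unless noted.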

[2] = target: T1, Indoleamine 2,3-dioxygenase 1 (Homo sapiens, UniProt P14902); assay: Inhibition of IDO1 in recombinant IFN-gamma induced human HeLa cells incubated for 18 hrs by fluorescence microplate reader assay
Method in brief: (§2)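 HeLa (human) or M109 (murine) cells induced with IFNγ to express IDO1, then cellular IDO1 activity measured; values are the average of N = 2 unless noted.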

[3] = target: Indoleamine 2,3-dioxygenase 1 (Mus musculus, UniProt P28776); assay: Inhibition of IDO1 in recombinant IFN-gamma induced mouse M109 cells incubated for 18 hrs by fluorescence microplate reader assay; format: cell-based; method in brief: as §2
[4] = Metabolic stability in mouse liver microsomes assessed as parent compound remaining at 0.5 uM after 10 mins; format: ADME, Microsome; conditions: read-out: Stabilty; method in brief: as §1
[5] = Metabolic stability in rat liver microsomes assessed as parent compound remaining at 0.5 uM after 10 mins; format: ADME, Microsome; conditions: read-out: Stabilty; method in brief: as §1
[6] = target: T1, Indoleamine 2,3-dioxygenase 1; assay: Inhibition of IDO1 in IFN-gamma/LPS induced human whole blood assessed as tryptophan/kynurenine level measured after 18 hrs by RapidFire mass spectrometry; format: tissue-based
[7] = Metabolic stability assessed as mouse UGT -mediated metabolism by measuring half life; format: ADME
[8] = Metabolic stability assessed as cynomolgus monkey UGT -mediated metabolism by measuring half life; format: ADME, Macaca fascicularis
[9] = Permeability at pH 5.5 by PAMPA; format: ADME; conditions: read-out: permeability
[10] = Metabolic stability assessed as dog UGT -mediated metabolism by measuring half life; format: ADME, Canis lupus familiaris
[11] = Permeability across apical to basolateral side in human Caco2 cells; format: ADME, cell-based; conditions: Caco-2, read-out: permeability
Cytochrome P450 2D6 = Cytochrome P450 2D6 (Homo sapiens, UniProt P10635); assay: Inhibition of recombinant human CYP2D6; format: ADME
[12] = Metabolic stability assessed as rat UGT -mediated metabolism by measuring half life; format: ADME
[13] = Permeability at pH 7.4 by PAMPA; format: ADME; conditions: read-out: permeability
Cytochrome P450 3A4 = Cytochrome P450 3A4 (Homo sapiens, UniProt P08684); assay: Inhibition of recombinant human CYP3A4; format: ADME
Cytochrome P450 1A2 = target: T2, Cytochrome P450 1A2 (Homo sapiens, UniProt P05177); assay: Inhibition of recombinant human CYP1A2; format: ADME
T2 sequence (P05177 whole entry): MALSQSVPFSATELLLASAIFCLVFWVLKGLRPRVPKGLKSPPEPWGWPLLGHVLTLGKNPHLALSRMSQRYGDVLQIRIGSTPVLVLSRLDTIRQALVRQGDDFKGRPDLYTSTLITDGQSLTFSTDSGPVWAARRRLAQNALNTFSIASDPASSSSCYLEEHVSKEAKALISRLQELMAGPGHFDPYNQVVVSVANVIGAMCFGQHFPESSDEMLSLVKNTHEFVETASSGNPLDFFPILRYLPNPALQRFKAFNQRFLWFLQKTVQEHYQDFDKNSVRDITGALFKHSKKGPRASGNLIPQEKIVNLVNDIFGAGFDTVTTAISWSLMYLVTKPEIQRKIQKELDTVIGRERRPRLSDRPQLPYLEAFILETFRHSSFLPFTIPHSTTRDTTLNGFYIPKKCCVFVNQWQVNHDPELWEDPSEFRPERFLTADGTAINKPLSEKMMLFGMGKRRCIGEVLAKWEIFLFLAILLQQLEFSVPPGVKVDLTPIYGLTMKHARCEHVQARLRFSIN

[14] = Permeability across basolateral to apical side in human Caco2 cells; format: ADME, cell-based; conditions: Caco-2, read-out: permeability
[15] = Metabolic stability assessed as rat CYP-mediated metabolism by measuring half life; format: ADME
Cytochrome P450 2C8 = target: T3, Cytochrome P450 2C8 (Homo sapiens, UniProt P10632); assay: Inhibition of recombinant human CYP2C8; format: ADME
T3 sequence (P10632 whole entry): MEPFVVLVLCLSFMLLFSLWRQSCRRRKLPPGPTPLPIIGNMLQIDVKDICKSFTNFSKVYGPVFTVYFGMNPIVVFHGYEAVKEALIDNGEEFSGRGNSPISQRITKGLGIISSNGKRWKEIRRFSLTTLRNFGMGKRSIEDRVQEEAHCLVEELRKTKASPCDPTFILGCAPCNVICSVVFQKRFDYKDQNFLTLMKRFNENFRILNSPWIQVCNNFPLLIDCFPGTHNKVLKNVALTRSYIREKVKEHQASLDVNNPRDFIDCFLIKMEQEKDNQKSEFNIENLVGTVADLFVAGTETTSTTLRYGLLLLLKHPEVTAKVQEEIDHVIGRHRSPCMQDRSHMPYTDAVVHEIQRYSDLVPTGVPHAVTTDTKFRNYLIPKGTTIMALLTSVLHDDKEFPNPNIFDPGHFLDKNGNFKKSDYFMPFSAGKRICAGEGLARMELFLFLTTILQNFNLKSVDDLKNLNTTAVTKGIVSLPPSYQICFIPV

[16] = Metabolic stability assessed as dog CYP-mediated metabolism by measuring half life; format: ADME, Canis lupus familiaris
[17] = AUC (0 to 24 hrs) in mouse xenografted with human SKOV3 cells assessed in tumor at 20 mg/kg, po qd for 5 days measured upto 24 hrs after dosing; format: ADME, organism-based; parameters: route oral, dose 20 mg/kg, time 5 day
Method in brief: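 nu/nu nude mice carrying SKOV3 tumors grown 2 weeks; dosed QD for 5 days starting day 14. On day 18, tumor sampled at 2, 6 and 24 h for drug level and kynurenine. […] Kyn reduction measured at steady state after the 5th dose, taken as area under the Kyn concentration–time curve 0–24 h versus vehicle control.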

[18] = Metabolic stability assessed as mouse CYP-mediated metabolism by measuring half life; format: ADME
[19] = Metabolic stability assessed as human UGT-mediated metabolism by measuring half life; format: ADME
Cytochrome P450 2C19 = Cytochrome P450 2C19 (Homo sapiens, UniProt P33261); assay: Inhibition of recombinant human CYP2C19; format: ADME
[20] = Metabolic stability assessed as cynomolgus monkey CYP-mediated metabolism by measuring half life; format: ADME, Macaca fascicularis
Cytochrome P450 2C9 = Cytochrome P450 2C9 (Homo sapiens, UniProt P11712); assay: Inhibition of recombinant human CYP2C9; format: ADME
[21] = Metabolic stability assessed as human CYP-mediated metabolism by measuring half life; format: ADME

Chain of Indoleamine 2,3-dioxygenase 1 (Mus musculus, UniProt P28776) (P28776 whole entry): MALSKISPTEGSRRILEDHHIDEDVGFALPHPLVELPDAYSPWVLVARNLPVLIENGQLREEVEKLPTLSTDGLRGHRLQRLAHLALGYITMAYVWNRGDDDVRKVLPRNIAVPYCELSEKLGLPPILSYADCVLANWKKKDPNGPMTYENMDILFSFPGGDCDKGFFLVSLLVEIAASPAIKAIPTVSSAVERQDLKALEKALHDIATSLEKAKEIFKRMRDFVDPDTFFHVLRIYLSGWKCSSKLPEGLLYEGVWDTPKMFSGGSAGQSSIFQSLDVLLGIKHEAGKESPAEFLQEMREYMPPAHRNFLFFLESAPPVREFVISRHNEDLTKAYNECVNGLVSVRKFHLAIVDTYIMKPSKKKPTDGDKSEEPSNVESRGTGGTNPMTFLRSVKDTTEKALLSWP
T1 sequence (P14902 whole entry): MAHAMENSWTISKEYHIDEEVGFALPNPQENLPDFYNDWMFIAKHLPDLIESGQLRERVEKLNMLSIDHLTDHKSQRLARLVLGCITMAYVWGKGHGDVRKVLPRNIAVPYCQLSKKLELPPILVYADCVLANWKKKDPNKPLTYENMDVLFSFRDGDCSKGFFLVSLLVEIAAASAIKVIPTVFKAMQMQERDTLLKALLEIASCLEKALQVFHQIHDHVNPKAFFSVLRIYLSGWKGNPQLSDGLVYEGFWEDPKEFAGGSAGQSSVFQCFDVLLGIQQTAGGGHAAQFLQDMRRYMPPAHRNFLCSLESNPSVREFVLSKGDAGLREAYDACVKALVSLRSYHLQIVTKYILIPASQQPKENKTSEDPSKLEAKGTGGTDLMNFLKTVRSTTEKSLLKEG
Chain of Cytochrome P450 2C19 (P33261 whole entry): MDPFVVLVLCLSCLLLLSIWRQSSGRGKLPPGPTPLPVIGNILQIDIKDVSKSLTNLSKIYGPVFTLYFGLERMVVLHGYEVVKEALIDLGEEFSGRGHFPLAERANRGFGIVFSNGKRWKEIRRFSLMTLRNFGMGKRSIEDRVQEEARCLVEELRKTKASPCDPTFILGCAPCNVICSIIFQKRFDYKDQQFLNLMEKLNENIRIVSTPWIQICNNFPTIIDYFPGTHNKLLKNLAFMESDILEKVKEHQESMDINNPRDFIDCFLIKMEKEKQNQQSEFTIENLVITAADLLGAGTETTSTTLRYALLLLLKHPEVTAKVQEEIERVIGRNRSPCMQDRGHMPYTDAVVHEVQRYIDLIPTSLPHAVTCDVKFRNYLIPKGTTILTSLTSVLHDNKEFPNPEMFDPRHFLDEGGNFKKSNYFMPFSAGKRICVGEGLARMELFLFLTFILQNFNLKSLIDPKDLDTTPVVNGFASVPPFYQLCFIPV
Chain of Cytochrome P450 2C9 (P11712 whole entry): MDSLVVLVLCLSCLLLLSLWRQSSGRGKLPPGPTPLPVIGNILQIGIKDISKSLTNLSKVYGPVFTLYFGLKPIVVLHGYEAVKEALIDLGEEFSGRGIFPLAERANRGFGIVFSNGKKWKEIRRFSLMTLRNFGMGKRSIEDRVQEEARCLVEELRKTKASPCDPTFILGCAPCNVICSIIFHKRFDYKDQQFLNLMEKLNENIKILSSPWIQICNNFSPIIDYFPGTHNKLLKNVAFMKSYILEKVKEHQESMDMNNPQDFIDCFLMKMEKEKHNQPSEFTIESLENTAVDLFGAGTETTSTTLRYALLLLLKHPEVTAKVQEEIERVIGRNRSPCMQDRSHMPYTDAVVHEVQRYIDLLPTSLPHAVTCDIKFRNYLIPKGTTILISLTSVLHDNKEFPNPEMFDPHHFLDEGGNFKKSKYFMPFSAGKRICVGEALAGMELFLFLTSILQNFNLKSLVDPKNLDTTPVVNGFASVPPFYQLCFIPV
Chain of Cytochrome P450 3A4 (P08684 whole entry): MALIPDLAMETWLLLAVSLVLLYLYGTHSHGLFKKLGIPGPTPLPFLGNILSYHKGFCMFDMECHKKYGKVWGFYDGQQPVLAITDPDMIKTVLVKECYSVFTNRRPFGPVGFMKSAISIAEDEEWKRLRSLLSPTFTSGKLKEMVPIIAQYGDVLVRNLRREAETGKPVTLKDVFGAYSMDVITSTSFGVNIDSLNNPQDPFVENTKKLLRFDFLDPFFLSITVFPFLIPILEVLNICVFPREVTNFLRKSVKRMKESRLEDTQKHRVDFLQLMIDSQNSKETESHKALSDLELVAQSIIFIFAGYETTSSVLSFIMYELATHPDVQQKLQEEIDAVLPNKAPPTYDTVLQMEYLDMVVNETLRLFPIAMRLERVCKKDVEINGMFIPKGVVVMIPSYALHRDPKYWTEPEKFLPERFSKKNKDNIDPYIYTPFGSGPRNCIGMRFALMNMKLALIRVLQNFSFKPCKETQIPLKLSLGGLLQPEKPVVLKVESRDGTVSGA
Chain of Cytochrome P450 2D6 (P10635 whole entry): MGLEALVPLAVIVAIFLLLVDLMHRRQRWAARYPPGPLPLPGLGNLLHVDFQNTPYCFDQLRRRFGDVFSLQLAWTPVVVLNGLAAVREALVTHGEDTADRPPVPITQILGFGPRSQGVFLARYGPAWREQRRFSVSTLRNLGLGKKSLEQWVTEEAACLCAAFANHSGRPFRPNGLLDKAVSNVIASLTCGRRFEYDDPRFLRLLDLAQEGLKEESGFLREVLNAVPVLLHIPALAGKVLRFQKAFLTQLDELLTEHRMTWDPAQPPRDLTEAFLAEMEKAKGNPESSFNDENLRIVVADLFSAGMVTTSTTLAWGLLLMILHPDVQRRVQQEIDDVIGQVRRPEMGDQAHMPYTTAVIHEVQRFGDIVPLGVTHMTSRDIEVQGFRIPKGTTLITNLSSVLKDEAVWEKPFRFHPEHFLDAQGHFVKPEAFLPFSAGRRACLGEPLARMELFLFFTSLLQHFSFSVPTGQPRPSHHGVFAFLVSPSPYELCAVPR

remaining at 10 min, 0.5 µM [1]: 58%
IC50 [2]: 11 nM
IC50 [3]: 80 nM
remaining at 10 min, 0.5 µM [4]: 59%
remaining at 10 min, 0.5 µM [5]: 3%
SMILES: C[C@@H](c1ncc(-c2ccc(Cl)cc2)[nH]1)[C@H]1CC[C@@H](c2ccnc3ccc(F)cc32)CC1

IC50 [6]: 36 nM
remaining at 10 min, 0.5 µM [1]: 84%
IC50 [2]: 7 nM
IC50 [3]: 52 nM
remaining at 10 min, 0.5 µM [4]: 82%
remaining at 10 min, 0.5 µM [5]: 80%
SMILES: CCC(c1nc2ccc(Cl)cc2[nH]1)[C@H]1CC[C@H](Oc2ccnc3ccccc23)CC1 (stereo partly specified)

remaining at 10 min, 0.5 µM [1]: 42%
IC50 [2]: 3 nM
IC50 [3]: 22 nM
remaining at 10 min, 0.5 µM [4]: 5%
remaining at 10 min, 0.5 µM [5]: 0%
SMILES: C[C@@H](c1nc2ccc(F)cc2[nH]1)[C@H]1CC[C@@H](c2ccnc3ccc(F)cc32)CC1

IC50 [6]: 21 nM
half-life [7]: > 2 h
half-life [8]: > 2 h
Papp [9]: 238 ×10⁻⁶ cm/s
remaining at 10 min, 0.5 µM [1]: 81%
half-life [10]: 1.75 h
Papp A→B [11]: 11.3 ×10⁻⁶ cm/s
IC50 [2]: 2 nM
IC50 (Cytochrome P450 2D6): 4280 nM
half-life [12]: 1.78 h
Papp [13]: 263 ×10⁻⁶ cm/s
IC50 (Cytochrome P450 3A4): 1930 nM
IC50 (Cytochrome P450 1A2): 2550 nM
IC50 [3]: 3 nM
Papp B→A [14]: 6.6 ×10⁻⁶ cm/s
half-life [15]: 1 h
IC50 (Cytochrome P450 2C8): 1470 nM
half-life [16]: 0.683 h
remaining at 10 min, 0.5 µM [4]: 57%
remaining at 10 min, 0.5 µM [5]: 81%
AUC at 120 h [17]: 43.6 µM·h
half-life [18]: 0.283 h
half-life [19]: 1.58 h
IC50 (Cytochrome P450 2C19): 1130 nM
half-life [20]: 0.35 h
IC50 (Cytochrome P450 2C9): 242 nM
half-life [21]: 0.9 h
SMILES: CCC(c1nc2ncc(Cl)cc2[nH]1)[C@H]1CC[C@@H](c2ccnc3ccc(C(F)(F)F)cc32)CC1 (stereo partly specified)

remaining at 10 min, 0.5 µM [1]: 97%
IC50 [2]: 495 nM
IC50 [3]: 631 nM
remaining at 10 min, 0.5 µM [4]: 78%
remaining at 10 min, 0.5 µM [5]: 62%
SMILES: C[C@@H](c1ncc(-c2ccc(Cl)cc2)o1)[C@H]1CC[C@@H](c2ccnc3ccc(F)cc32)CC1

IC50 [6]: 16 nM
remaining at 10 min, 0.5 µM [1]: 66%
IC50 [2]: 6 nM
IC50 [3]: 31 nM
remaining at 10 min, 0.5 µM [4]: 31%
remaining at 10 min, 0.5 µM [5]: 45%
SMILES: CCC(Nc1nnc(-c2ccc(OC)cc2)o1)[C@H]1CC[C@@H](c2ccnc3ccc(F)cc32)CC1 (stereo partly specified)

remaining at 10 min, 0.5 µM [1]: 64%
IC50 [2]: 3 nM
IC50 [3]: 14 nM
remaining at 10 min, 0.5 µM [4]: 17%
remaining at 10 min, 0.5 µM [5]: 35%
SMILES: COc1ccc(-c2nnc(N[C@H](C)[C@H]3CC[C@@H](c4ccnc5ccc(F)cc54)CC3)o2)cc1

IC50 [6]: 31 nM
remaining at 10 min, 0.5 µM [1]: 57%
IC50 [2]: 3 nM
IC50 [3]: 44 nM
remaining at 10 min, 0.5 µM [4]: 19%
remaining at 10 min, 0.5 µM [5]: 24%
SMILES: COCC(Nc1nnc(-c2ccc(OC)cc2)o1)[C@H]1CC[C@@H](c2ccnc3ccc(F)cc32)CC1 (stereo partly specified)

IC50 [6]: 39 nM
remaining at 10 min, 0.5 µM [1]: 67%
IC50 [2]: 4 nM
IC50 [3]: 36 nM
remaining at 10 min, 0.5 µM [4]: 22%
remaining at 10 min, 0.5 µM [5]: 17%
SMILES: C[C@@H](c1nc2ncc(Cl)cc2[nH]1)[C@H]1CC[C@@H](c2ccnc3ccc(F)cc32)CC1
